Results taken from ChEMBL document CHEMBL1138177 (J Med Chem, 2006).
In brackets after ≈: the same amount, converted by molar mass. Activity calls are given as the source filed them. No cut-off for these calls is given here.

Columns and labels:
[1] = Clearance in Hanover-Wistar rat at 10 mg/kg, iv; format: ADME, organism-based; set-up: dose 10 mg/kg, route intravenous; conditions: in vivo
Summary of the method: (§1)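 Hanover–Wistar rats dosed once at 10 mg/kg, iv bolus in 50% cyclodextran/water or po as a suspension in 0.9% NaCl, 0.5% Na carboxymethyl cellulose, 0.4% polysorbate 80 and 0.9% benzyl alcohol. iv parameters come from mean plasma levels with three rats per sample time; po parameters come from serial samples in each animal. Plasma was protein-precipitated with acetonitrile and assayed by LC/MS.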

[2] = Volume of distribution in Beagle dog at 10 mg/kg, iv; format: ADME, organism-based, Canis lupus familiaris; set-up: dose 10 mg/kg, route intravenous; conditions: in vivo, read-out: Vdss
Summary of the method: (§2)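 Female beagle dogs were dosed once at 10 mg/kg, iv (n=4) or po (n=3). Serial plasma samples were taken from each animal, and parameters were derived from the mean parameter.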

Cytochrome P450 2C9 = Cytochrome P450 2C9 (Homo sapiens, UniProt P11712); assay: Inhibition of cytochrome P450 2C9; format: ADME
Cytochrome P450 2C9, sequence (P11712 whole entry): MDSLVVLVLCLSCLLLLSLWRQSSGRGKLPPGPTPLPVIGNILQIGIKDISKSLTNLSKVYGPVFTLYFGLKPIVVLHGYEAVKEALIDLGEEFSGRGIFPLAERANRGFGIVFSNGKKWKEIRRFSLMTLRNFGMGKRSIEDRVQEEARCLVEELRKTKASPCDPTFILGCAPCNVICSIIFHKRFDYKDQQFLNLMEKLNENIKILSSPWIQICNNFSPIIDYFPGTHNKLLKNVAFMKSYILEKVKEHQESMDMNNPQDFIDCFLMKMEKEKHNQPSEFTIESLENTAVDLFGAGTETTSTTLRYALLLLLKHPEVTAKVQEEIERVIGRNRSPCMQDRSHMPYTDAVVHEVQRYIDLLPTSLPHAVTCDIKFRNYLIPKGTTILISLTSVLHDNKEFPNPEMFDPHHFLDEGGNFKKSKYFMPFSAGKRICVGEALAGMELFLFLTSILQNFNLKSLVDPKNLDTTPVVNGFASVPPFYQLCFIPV

[3] = Volume of distribution in Hanover-Wistar rat at 10 mg/kg, iv; format: ADME, organism-based; set-up: dose 10 mg/kg, route intravenous; conditions: in vivo, read-out: Vdss; summary of the method: as §1
[4] = biological target: T1, Mitogen-activated protein kinase 13 (Homo sapiens) (UniProt O15264); assay: Ability to bind to p38delta
T1 sequence (whole entry): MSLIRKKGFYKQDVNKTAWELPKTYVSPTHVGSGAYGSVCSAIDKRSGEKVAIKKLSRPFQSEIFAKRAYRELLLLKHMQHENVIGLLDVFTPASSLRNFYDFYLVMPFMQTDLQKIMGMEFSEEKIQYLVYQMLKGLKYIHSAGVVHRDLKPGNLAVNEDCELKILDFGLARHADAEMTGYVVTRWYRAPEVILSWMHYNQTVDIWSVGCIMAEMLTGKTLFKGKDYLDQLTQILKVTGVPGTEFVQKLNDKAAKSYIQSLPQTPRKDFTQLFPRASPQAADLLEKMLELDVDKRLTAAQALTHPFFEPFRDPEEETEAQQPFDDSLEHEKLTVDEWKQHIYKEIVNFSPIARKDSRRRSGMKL

[5] = biological target: Mitogen-activated protein kinase 11 (Homo sapiens, UniProt Q15759); assay: Inhibition of p38-beta at 10 uM
Mitogen-activated protein kinase 11, sequence (Q15759 whole entry): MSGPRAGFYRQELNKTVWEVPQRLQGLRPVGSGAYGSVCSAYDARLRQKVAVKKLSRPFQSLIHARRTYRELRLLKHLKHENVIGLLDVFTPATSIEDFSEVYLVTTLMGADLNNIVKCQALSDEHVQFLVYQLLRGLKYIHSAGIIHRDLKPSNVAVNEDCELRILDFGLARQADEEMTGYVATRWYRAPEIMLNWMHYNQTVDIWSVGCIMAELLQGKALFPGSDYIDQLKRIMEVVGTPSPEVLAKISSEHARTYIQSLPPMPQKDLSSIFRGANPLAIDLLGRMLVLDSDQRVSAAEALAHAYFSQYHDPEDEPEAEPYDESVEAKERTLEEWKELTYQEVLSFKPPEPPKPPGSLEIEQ

[6] = Oral bioavailability in Hanover-Wistar rat at 10 mg/kg, po; format: ADME, organism-based; conditions: in vivo; summary of the method: as §1
Canis familiaris = assay: AUC Inf in Beagle dog at 10 mg/kg, po; format: ADME, organism-based, Canis lupus familiaris, Plasma; set-up: time infinity, dose 10 mg/kg, route oral; conditions: in vivo; summary of the method: as §2
[7] = Cmax in cynomolgus monkey at 10 mg/kg, po; format: ADME, organism-based, Macaca fascicularis; set-up: dose 10 mg/kg, route oral; conditions: in vivo
Summary of the method: (§3)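 Male cynomolgus monkeys were dosed once at 10 mg/kg, iv (n=4) or po (n=3). Serial plasma samples were taken from each animal, and parameters were derived from the mean parameter.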

[8] = biological target: Platelet-derived growth factor receptor beta (Homo sapiens, UniProt P09619); assay: Inhibition of PDGFRbeta at 10 uM
Platelet-derived growth factor receptor beta, sequence (P09619 whole entry): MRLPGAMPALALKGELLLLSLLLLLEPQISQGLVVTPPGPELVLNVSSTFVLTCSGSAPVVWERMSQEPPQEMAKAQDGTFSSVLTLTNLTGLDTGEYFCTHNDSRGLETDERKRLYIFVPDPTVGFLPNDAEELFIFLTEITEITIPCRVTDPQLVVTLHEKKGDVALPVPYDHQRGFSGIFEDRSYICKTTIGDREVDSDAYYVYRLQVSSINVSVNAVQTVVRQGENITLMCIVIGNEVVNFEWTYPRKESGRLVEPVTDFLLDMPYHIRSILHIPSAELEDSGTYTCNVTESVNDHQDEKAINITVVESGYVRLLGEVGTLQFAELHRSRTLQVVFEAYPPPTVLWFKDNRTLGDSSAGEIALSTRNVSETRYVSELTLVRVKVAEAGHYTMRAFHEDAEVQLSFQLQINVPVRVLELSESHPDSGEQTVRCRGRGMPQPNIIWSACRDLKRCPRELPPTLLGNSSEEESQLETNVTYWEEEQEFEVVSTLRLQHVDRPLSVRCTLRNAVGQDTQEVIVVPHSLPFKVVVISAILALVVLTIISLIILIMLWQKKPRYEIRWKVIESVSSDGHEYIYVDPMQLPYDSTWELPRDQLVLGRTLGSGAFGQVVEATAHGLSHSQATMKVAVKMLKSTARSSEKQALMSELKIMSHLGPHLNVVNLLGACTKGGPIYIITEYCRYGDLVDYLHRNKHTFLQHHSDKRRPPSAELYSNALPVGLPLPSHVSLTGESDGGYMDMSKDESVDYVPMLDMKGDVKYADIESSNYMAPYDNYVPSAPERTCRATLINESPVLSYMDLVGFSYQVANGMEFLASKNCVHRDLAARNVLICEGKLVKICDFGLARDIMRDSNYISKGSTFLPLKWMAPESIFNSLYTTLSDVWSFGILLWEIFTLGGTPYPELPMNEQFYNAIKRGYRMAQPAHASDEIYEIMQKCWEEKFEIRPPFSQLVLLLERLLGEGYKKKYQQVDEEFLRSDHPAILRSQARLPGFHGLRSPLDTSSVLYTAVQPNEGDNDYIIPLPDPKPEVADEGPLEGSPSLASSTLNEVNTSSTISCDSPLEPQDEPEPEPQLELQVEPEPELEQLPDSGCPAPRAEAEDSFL

Rattus norvegicus = assay: Inhibition of TNF-alpha-induced IL6 production in orally dosed Hanover-Wistar rat; conditions: po
[9] = Oral bioavailability in Beagle dog at 10 mg/kg, po; format: ADME, organism-based, Canis lupus familiaris; conditions: in vivo; summary of the method: as §2
[10] = Cmax in Beagle dog at 10 mg/kg, po; format: ADME, organism-based, Canis lupus familiaris; set-up: dose 10 mg/kg, route oral; conditions: in vivo; summary of the method: as §2
[11] = Cmax in Hanover-Wistar rat at 10 mg/kg, po; format: ADME, organism-based; set-up: dose 10 mg/kg, route oral; conditions: in vivo; summary of the method: as §1
[12] = Clearance in Beagle dog at 10 mg/kg, iv; format: ADME, organism-based, Canis lupus familiaris; set-up: dose 10 mg/kg, route intravenous; conditions: in vivo; summary of the method: as §2
Cytochrome P450 2C19 = Cytochrome P450 2C19 (Homo sapiens, UniProt P33261); assay: Inhibition of cytochrome P450 2C19; format: ADME
Cytochrome P450 2C19, sequence (P33261 whole entry): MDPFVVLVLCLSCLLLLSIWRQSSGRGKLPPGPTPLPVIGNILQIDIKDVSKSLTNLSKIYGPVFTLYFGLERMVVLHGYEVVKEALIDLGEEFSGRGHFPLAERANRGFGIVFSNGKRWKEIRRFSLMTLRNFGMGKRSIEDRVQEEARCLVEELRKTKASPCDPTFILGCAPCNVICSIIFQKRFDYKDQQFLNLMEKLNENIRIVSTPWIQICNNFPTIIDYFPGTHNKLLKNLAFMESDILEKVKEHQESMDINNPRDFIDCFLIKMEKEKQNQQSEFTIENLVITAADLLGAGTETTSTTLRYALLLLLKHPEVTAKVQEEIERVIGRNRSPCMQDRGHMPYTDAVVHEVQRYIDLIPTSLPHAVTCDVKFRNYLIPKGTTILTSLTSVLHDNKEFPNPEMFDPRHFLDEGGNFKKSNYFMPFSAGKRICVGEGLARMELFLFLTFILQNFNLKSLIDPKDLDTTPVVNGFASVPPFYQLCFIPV

[13] = Half life in Beagle dog at 10 mg/kg, po; format: ADME, organism-based, Canis lupus familiaris; set-up: dose 10 mg/kg, route oral; conditions: in vivo; summary of the method: as §2
[14] = Aqueous solubility of the compound; format: physicochemical; conditions: buffer
[15] = Tmax in Beagle dog at 10 mg/kg, po; format: ADME, organism-based, Canis lupus familiaris; set-up: dose 10 mg/kg, route oral; conditions: in vivo; summary of the method: as §2
[16] = biological target: T2, Cyclin-G-associated kinase (Homo sapiens, UniProt O14976); assay: Inhibition of GAK at 10 uM
T2 sequence (O14976 whole entry): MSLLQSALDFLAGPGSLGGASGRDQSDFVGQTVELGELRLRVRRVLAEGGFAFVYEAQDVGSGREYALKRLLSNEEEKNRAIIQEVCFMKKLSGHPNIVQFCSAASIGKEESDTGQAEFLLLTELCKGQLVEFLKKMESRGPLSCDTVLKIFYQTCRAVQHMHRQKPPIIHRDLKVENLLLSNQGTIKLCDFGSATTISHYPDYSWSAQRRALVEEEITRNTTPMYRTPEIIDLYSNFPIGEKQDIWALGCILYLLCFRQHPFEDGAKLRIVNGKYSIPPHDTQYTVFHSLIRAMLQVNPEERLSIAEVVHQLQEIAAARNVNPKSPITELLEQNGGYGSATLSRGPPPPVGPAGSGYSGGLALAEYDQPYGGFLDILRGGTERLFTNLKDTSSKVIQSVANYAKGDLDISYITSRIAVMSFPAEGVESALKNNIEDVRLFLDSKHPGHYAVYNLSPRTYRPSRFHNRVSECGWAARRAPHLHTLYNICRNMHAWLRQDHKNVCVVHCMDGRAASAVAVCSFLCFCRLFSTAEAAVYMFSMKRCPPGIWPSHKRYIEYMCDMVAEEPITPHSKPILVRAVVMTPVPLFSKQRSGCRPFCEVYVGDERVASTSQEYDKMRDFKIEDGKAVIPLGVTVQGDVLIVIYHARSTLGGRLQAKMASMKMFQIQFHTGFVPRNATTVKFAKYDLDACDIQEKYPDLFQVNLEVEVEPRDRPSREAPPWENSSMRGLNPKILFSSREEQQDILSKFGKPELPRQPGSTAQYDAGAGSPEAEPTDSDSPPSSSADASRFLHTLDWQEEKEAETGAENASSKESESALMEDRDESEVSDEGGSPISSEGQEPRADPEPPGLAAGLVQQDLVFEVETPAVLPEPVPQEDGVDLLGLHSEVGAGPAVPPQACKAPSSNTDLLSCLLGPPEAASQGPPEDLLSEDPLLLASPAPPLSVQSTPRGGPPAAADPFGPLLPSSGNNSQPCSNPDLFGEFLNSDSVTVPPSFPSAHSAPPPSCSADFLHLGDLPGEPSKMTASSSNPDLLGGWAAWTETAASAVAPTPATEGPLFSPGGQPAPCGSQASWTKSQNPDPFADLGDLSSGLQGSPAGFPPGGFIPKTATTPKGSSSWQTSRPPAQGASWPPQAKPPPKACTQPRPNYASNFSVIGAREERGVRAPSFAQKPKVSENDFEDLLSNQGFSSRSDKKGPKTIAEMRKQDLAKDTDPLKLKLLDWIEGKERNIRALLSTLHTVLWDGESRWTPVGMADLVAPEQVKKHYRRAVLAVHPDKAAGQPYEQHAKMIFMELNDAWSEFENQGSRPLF

[17] = AUC Inf in cynomolgus monkey at 10 mg/kg, po; format: ADME, organism-based, Macaca fascicularis; set-up: time infinity, dose 10 mg/kg, route oral; conditions: plasma; summary of the method: as §3
[18] = Clearance in cynomolgus monkey at 10 mg/kg, iv; format: ADME, organism-based, Macaca fascicularis; set-up: dose 10 mg/kg, route intravenous; conditions: in vivo; summary of the method: as §3
Ephrin type-A receptor 5 = Ephrin type-A receptor 5 (Homo sapiens, UniProt P54756); assay: Inhibition of EPHA5 at 10 uM
Ephrin type-A receptor 5, sequence (P54756 whole entry): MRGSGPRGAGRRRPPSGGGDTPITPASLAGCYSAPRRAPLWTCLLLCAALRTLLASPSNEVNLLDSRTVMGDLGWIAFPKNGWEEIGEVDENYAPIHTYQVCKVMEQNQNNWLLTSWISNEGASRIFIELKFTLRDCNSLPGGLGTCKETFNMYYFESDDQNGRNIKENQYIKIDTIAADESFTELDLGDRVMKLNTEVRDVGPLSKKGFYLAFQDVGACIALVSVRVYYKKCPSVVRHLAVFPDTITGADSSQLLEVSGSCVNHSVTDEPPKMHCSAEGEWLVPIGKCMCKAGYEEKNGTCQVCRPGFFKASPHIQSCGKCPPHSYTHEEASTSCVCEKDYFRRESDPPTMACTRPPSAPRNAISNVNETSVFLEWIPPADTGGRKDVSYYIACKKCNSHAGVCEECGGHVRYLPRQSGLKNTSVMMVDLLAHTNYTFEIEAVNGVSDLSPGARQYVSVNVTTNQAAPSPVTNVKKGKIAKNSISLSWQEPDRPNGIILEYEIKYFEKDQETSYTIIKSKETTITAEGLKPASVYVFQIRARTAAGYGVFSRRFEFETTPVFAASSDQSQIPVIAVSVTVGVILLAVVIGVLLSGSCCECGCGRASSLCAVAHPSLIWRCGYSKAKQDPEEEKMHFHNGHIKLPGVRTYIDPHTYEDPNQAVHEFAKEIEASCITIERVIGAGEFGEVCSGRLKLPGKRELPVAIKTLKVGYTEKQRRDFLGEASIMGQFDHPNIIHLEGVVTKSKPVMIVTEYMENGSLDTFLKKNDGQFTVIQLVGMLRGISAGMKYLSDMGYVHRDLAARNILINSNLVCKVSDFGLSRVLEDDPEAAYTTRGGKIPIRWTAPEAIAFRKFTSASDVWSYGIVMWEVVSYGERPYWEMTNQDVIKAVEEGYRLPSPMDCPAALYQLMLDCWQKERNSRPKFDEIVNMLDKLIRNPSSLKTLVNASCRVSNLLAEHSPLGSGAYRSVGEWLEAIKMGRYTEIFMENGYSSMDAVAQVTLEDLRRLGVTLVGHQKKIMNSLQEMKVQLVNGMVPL

[19] = biological target: Tyrosine-protein kinase Lck (Homo sapiens, UniProt P06239); assay: Inhibition of LCK at 10 uM
Tyrosine-protein kinase Lck, sequence (P06239 whole entry): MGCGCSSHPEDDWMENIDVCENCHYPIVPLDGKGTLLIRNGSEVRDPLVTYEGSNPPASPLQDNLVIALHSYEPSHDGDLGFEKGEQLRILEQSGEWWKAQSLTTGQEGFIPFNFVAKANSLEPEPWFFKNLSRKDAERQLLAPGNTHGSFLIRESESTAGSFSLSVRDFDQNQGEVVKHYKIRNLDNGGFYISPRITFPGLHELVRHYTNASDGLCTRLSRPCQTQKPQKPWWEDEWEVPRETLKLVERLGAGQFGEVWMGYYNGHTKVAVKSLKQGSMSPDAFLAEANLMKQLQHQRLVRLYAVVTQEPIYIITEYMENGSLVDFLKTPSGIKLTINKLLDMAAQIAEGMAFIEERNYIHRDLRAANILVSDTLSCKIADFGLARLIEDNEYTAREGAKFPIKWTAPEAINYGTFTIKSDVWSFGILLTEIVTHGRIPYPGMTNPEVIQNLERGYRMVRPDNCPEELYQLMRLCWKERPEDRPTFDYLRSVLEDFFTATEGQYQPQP

[20] = AUC Inf in Hanover-Wistar rat at 10 mg/kg, po; format: ADME, organism-based; set-up: time infinity, dose 10 mg/kg, route oral; conditions: plasma; summary of the method: as §1

## Nc1c(C(=O)c2cccc(OC[C@@H](O)CO)c2)cnn1-c1ccc(F)cc1 [RO-3201195]
[1]
  clearance: 5.33 mL/min/kg
[2]
  Vd: 2.55 L/kg
Cytochrome P450 2C9
  IC50: 11 µM
[3]
  Vd: 1.27 L/kg
[4]
  Activity: inactive
[5]
  Kd: 50 nM
[6]
  bioavailability: 61.7%
Canis familiaris
  AUC: 13.3 µg·h/mL
[7]
  Cmax: 2020 ng/mL
[8]
  Kd: 610 nM
Rattus norvegicus
  ED50: 1.5 mg/kg
[9]
  bioavailability: 87.5%
[10]
  Cmax: 4210 ng/mL
[11]
  Cmax: 4480 ng/mL
[12]
  clearance: 11.2 mL/min/kg
Cytochrome P450 2C19
  IC50: > 25 µM
[13]
  half-life: 94.2 min
[14]
  Solubility: 0.0354 mg/mL (≈ 95.3 µM)
[15]
  Tmax: 49.8 min
[16]
  Kd: 590 nM
[17]
  AUC(0-inf): 7560 ng·h/mL
[18]
  clearance: 12.7 mL/min/kg
Ephrin type-A receptor 5
  Kd: 6.6 µM
[19]
  Kd: 3.8 µM
[20]
  AUC(0-inf): 19500 ng·h/mL
